For 19 compounds, Benzidine positive cells, IC50 and Optimal concentration results are on record in ChEMBL document CHEMBL1123086, “8-Substituted guanosine and 2'-deoxyguanosine derivatives as potential inducers of the differentiation of Friend erythroleukemia cells” (1985).

Assay [1] has as its system Friend leukemia cell line. The assay can be described thus: Inhibitory activity against cellular differentiation in Friend erythroleukemia cells as percentage of benzidine - positive cells. In kind it is functional, Mus musculus. An outline of the steps:
(§1)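 Parental Friend murine erythroleukemia cells in exponential growth, seeded at (7–8) × 10⁴ cells/mL in Dulbecco's modified Eagle's MEM with 15% fetal bovine serum and 2 mM L-glutamine under 10% CO₂. Exposed to graded 2.5-fold concentration increases. On day 6, hemoglobin-containing cells staining blue with acidic 3,3',5,5'-tetramethylbenzidine peroxide were counted cytologically and reported as percent benzidine-positive cells.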

The subject of assay [2] is Friend erythroleukemia cells, HGPRT- (Mus musculus). The assay can be described thus: Inhibitory activity against cellular replication in hypoxanthine-guanine phosphoribosyltransferase (HGPRT-) Friend murine erythroleukemia cells. The settings on record: read-out: ID50 (the source's name).
Assay [3] deals with Friend leukemia cell line. The assay can be described thus: Inhibitory activity against cellular differentiation in Friend erythroleukemia cells as optimal concentration required for maximum activity. The assay is classed as functional, Mus musculus. An outline of the steps: as §1
Assay [4] deals with Friend leukemia cell line. Put plainly: Inhibitory activity against cellular replication in Friend erythroleukemia cells as growth inhibition. The assay is classed as functional. The settings on record: Mus musculus, read-out: ID50 (the source's name). The method in brief: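 Exponentially growing parental Friend erythroleukemia cells at (7–8) × 10⁴ cells/mL in DMEM with 15% FBS under 10% CO₂. Incubated with graded 2.5-fold concentration steps. Cell number was counted on day 3 with a particle counter, and percent growth inhibition was calculated from log cell number.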

In the case of `COc1nc2c(O)nc(N)nc2n1[C@H]1C[C@H](O)[C@@H](CO)O1`, the Benzidine positive cells in assay [1] is reported as 22%. Moreover, the IC50 in assay [2] and in assay [4] was more than 5 mM in each case. In assay [3], this compound returned an Optimal concentration of 5 mM.
`Nc1nc(O)c2nc(NO)n(C3O[C@H](CO)[C@@H](O)[C@H]3O)c2n1` (stereo partly specified) showed a Benzidine positive cells in assay [1] of 7%. This compound yielded an Optimal concentration in assay [3] of 6 mM. In addition, the IC50 in assay [4] was more than 5 mM.
Take `CSc1nc2c(O)nc(N)nc2n1C1O[C@H](CO)[C@@H](O)[C@H]1O` (stereo partly specified): the Benzidine positive cells in assay [1] came to 11%. The IC50 in assay [2] and in assay [4] was more than 8 mM in each case. In assay [3], the Optimal concentration came to 5 mM.
`Nc1nc(O)c2nc(OCc3ccccc3)n(C3O[C@H](CO)[C@@H](O)[C@H]3O)c2n1` (stereo partly specified) gave a Benzidine positive cells in assay [1] of 4%. Also, the IC50 in assay [2] and in assay [4] was more than 8 mM throughout. Also, the Optimal concentration in assay [3] is 8 mM.
As for `Nc1nc2c(nc(O)n2[C@@H]2O[C@H](CO)[C@@H](O)[C@H]2O)c(=O)[nH]1` [8-HYDROXYGUANOSINE], in assay [1], the Benzidine positive cells is listed as 33%. Moreover, the IC50 in assay [2] and in assay [4] was 8 mM throughout. This compound yielded an Optimal concentration in assay [3] of 5 mM.
Compound `CN(C)c1nc2c(=O)[nH]c(N)nc2n1[C@@H]1O[C@H](CO)[C@@H](O)[C@H]1O` returned a Benzidine positive cells in assay [1] of 68%. The IC50 in assay [2] and in assay [4] was more than 5 mM in each case. In assay [3], this compound yielded an Optimal concentration of 5 mM.
The compound `Nc1nc2c([nH]c(=O)n2[C@H]2C[C@H](O)[C@@H](CO)O2)c(=O)[nH]1` came in with a Benzidine positive cells in assay [1] of 62%. Also, the IC50 in assay [2] and in assay [4] was 0.39 mM each time. For the same compound, the Optimal concentration in assay [3] came to 0.2 mM.
As for `Nc1nc(O)c2nc(Br)n([C@H]3C[C@H](O)[C@@H](CO)O3)c2n1`, in assay [1], the Benzidine positive cells was 20%. Further, the IC50 in assay [2] and in assay [4] was more than 5 mM throughout. In assay [3], this compound had an Optimal concentration of 7 mM.
Consider `[N-]=[N+]=Nc1nc2c(O)nc(N)nc2n1C1O[C@H](CO)[C@@H](O)[C@H]1O` (stereo partly specified), for which the Benzidine positive cells in assay [1] is on record as 12%. In addition, the IC50 in assay [2] and in assay [4] was 3.6 mM throughout. Also, the Optimal concentration in assay [3] was determined as 2 mM.
The compound `Nc1nc(O)c2nc(N)n([C@@H]3O[C@H](CO)[C@@H](O)[C@H]3O)c2n1` yielded a Benzidine positive cells in assay [1] of 34%. Further, the IC50 in assay [2] and in assay [4] was 1.7 mM throughout. In assay [3], this compound showed an Optimal concentration of 0.4 mM.
Compound `Nc1nc2c(ncn2[C@@H]2O[C@H](CO)[C@@H](O)[C@H]2O)c(=O)[nH]1` [GUANOSINE] yielded a Benzidine positive cells in assay [1] of 0%. Also, the IC50 is 7.8 mM in assay [2] and 1.2 mM in assay [4].
On to `Nc1nc(O)c2ncn([C@H]3C[C@H](O)[C@@H](CO)O3)c2n1` [DEOXYGUANOSINE], for which the Benzidine positive cells in assay [1] amounted to 0%. Moreover, the values for the IC50 in assay [2] and in assay [4] were 0.49 mM and 0.29 mM, respectively.
As for `CS(=O)(=O)c1nc2c(O)nc(N)nc2n1C1O[C@H](CO)[C@@H](O)[C@H]1O` (stereo partly specified), the Benzidine positive cells in assay [1] is 30%. For the same compound, the IC50 in assay [2] was determined as 10 mM; in assay [4] it was 5.4 mM. In addition, the Optimal concentration in assay [3] is 5 mM.
For `CNc1nc2c(=O)[nH]c(N)nc2n1[C@@H]1O[C@H](CO)[C@@H](O)[C@H]1O` the same measures were 42%, 4.9 mM, 2.9 mM and 1 mM.
In assay [1], `C[S+](C)[O-]` [DIMETHYL SULFOXIDE] yielded a Benzidine positive cells of 70%. Also, in assay [3], the Optimal concentration stood at 200 mM.
Compound `Nc1nc(O)c2nc(OCc3ccccc3)n([C@H]3C[C@H](O)[C@@H](CO)O3)c2n1` displayed a Benzidine positive cells in assay [1] of 7%. For the same compound, the IC50 in assay [2] and in assay [4] was more than 5 mM throughout. In assay [3], this compound showed an Optimal concentration of 7 mM.
With `Nc1nc(O)c2nc(S)n([C@@H]3O[C@H](CO)[C@@H](O)[C@H]3O)c2n1`, the Benzidine positive cells in assay [1] turned out to be 4%. Also, the IC50 in assay [2] and in assay [4] was 3.5 mM in each case. In assay [3], this compound had an Optimal concentration of 2 mM.
In assay [1], `COc1nc2c(O)nc(N)nc2n1C1O[C@H](CO)[C@@H](O)[C@H]1O` (stereo partly specified) returned a Benzidine positive cells of 7%. The IC50 in assay [2] and in assay [4] was more than 8 mM throughout. In assay [3], this compound yielded an Optimal concentration of 8 mM.
Regarding `Nc1nc2c(nc(Br)n2[C@@H]2O[C@H](CO)[C@@H](O)[C@H]2O)c(=O)[nH]1`, the Benzidine positive cells in assay [1] is given as 6%. Moreover, the IC50 in assay [2] and in assay [4] was 5.1 mM in each case. Moreover, the Optimal concentration in assay [3] was determined as 5 mM.
